Wee1 degr inh = blocks degradation of human Wee1 kinase. P30291. HeLa Luc-Wee1K328M stability, luciferase luminescence; 100% = proteasome inhibitor MG132 effect. reporter increase, % at 5 µM. actives 1.2% (n = 220,000). AID 1321;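 active = activation above the mean of all tested compounds plus 3 SD, set per screening run, cut at about 8.8% in these data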;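 note: cells exposed to compound for 20 h before luminescence read; 0% = DMSO alone and 100% = MG132 at 30 µM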
TNF necrop inh = inhibitors of TNF-alpha induced necroptosis in Jurkat FADD-/- cells. activation (protection from cell death), % at 10 µM. actives 0.068% (n = 220,000). Jurkat FADD-/- TNF necroptosis rescue, ATP luminescence, 24 h; 0 = TNF only, 100 = no-TNF cells. AID 463075;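 active = activation, meaning protection from cell death, of at least 50% relative to plate controls; inactive = activation below 50%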;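 note: necroptosis triggered by 40 ng/mL TNF-alpha added together with compound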
Pf gamet viab = inhibitors of late stage P. falciparum gametocyte viability; actives 0.065% (n = 150,000); AID 743093; inhibition, % at 10.9 µM; P. falciparum stage V gametocytes, ATP luminescence, 24 h;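 active = inhibition above the mean plus 3 SD of compounds within the control limits, set per campaign, cut at about 38% in these data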;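 note: 0% = DMSO wells and 100% = medium only without gametocytes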
L929 necroptosis = blocks zVAD induced death of L929 cells | L929 zVAD necroptosis rescue, ATP luminescence, 24 h; with zVAD 60 µM | viability rescue, % at 10 µM | actives 0.38% (n = 220,000) | AID 1377;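 active = activation, scaled between plate controls, above about 75%, limit read from the data; inactive = activation under that limit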;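 note: 0% = zVAD with DMSO and 100% = DMSO alone without zVAD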
RBBP9 inhibitor = inhibitors of human serine hydrolase RBBP9; recombinant RBBP9, FP-Rh probe fluorescence polarization; inhibition, % at 7.94 µM; actives 0.2% (n = 220,000); AID 1515;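 active = inhibition above the campaign mean of all tested compounds plus 3 SD, cut at about 14% in these data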;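 note: plate controls were DMSO wells with RBBP9 for no effect and wells lacking RBBP9 protein for full effect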
Target sequence (O75884 whole entry, looked up): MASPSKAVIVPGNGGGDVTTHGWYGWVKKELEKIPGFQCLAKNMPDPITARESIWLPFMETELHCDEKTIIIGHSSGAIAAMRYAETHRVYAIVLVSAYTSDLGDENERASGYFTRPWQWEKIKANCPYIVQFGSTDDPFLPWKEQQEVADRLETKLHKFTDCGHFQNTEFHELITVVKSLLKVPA
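Material: RBBP9 protein. Amount: RBBP9 at 2.5 µM in dispensed solution, before mixing. Schedule: 30 min then 45 min, 25 °C. Medium: Tris buffer pH 8.0, NaCl, Pluronic. Measured by: fluorescence polarization. Measure: percent inhibition from mP, scaled between DMSO and no-protein wells. Replication: one well per compound.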
Calpain2 inh = blocks pig calpain II enzyme activity. purified calpain II, fluorogenic peptide substrate, 30 min. inhibition, % at 16 µM. actives 0.37% (n = 220,000);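 active = inhibition above about 50%, limit read from the data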
Wee1 degr conf = human Wee1 degradation inhibition, confirmation | activation, % at 5 µM | AID 1410 | actives 4% (n = 1,100) | shares compounds with Wee1 degr inh | HeLa Luc-Wee1K328M degradation, luminescence; vehicle 0%, proteasome-blocked wells 100%; in the data active = activation above about 8.9%
zVAD necrop conf = confirmed blocker of zVAD induced death in L929 cells; actives 16% (n = 760); activation (protection from necroptosis), % at 10 µM; L929 zVAD-induced necroptosis rescue, ATP luminescence, 24 h; shares compounds with L929 necroptosis; AID 463117;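 active = mean protection from necroptosis of at least 50% over duplicate tests; inactive = mean protection below 50%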;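 note: 0% = cells with zVAD alone and 100% = vehicle cells without zVAD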
The depositor's hits bear a star. Only some compounds are listed: those with a hit (about 2.1% of all), similar ones and a draw of the others.

CCNC(=S)NNC(=O)CC(C)C was read as Wee1 degr inh 2.8, TNF necrop inh 1.2, Pf gamet viab -3.3, L929 necroptosis 11.1, RBBP9 inhibitor 1.0 and Calpain2 inh -4.5.
c1ccc(-n2cnc3cc(NCc4ccccn4)ccc32)cc1 was read as Wee1 degr inh -1.8, TNF necrop inh -0.7, Pf gamet viab -15.5, L929 necroptosis 76.4*, RBBP9 inhibitor -2.9, Calpain2 inh 10.5 and zVAD necrop conf 62.9*.
For CC(=O)Nc1ccc(/C=N/Nc2nc3ccccc3s2)cc1 the results were Wee1 degr inh 12.7*, TNF necrop inh 62.6*, Pf gamet viab -8.2, L929 necroptosis 82.0*, RBBP9 inhibitor 4.2, Calpain2 inh -14.7, Wee1 degr conf 10.1* and zVAD necrop conf 82.5*.
Cc1cccc(-n2c(SCC(=O)NCc3ccc4c(c3)OCO4)nc3ccccc3c2=O)c1 was read as Wee1 degr inh 2.5, TNF necrop inh 1.9, Pf gamet viab 23.4, L929 necroptosis 0.6, RBBP9 inhibitor -4.2 and Calpain2 inh -0.2.
For O=C(CSc1nnc(-c2ccncc2)o1)N1CCCCCC1 the results were Wee1 degr inh 13.0*, TNF necrop inh 0.0, Pf gamet viab -9.5, L929 necroptosis 76.0*, RBBP9 inhibitor -7.2, Calpain2 inh -24.6, Wee1 degr conf 5.3 and zVAD necrop conf 0.4.
For CN1CCN(c2nc(-c3cccnc3)nc3ccccc23)CC1 the results were Wee1 degr inh -0.7, TNF necrop inh 0.4, Pf gamet viab -29.1, L929 necroptosis 1.0, RBBP9 inhibitor -1.1 and Calpain2 inh 10.4.
`C(=N\Nc1nc2ccccc2s1)/c1cccs1` gave Wee1 degr inh 14.4*, TNF necrop inh 10.2, L929 necroptosis 81.8*, RBBP9 inhibitor -4.0, Calpain2 inh 21.4, Wee1 degr conf 5.2 and zVAD necrop conf 10.4.
CC(=O)O/N=C/c1c(NCc2ccccc2)nc2c(C)cccn2c1=O was read as Wee1 degr inh 12.3*, TNF necrop inh -12.5, Pf gamet viab -13.4, L929 necroptosis 0.2, RBBP9 inhibitor -12.5, Calpain2 inh -15.1 and Wee1 degr conf 2.2.
`CCOC(=O)c1c(C)[nH]c(N=Nc2ccc(C)cc2)c1C` gave Wee1 degr inh 1.8, TNF necrop inh -1.7, L929 necroptosis 0.7, RBBP9 inhibitor -9.6 and Calpain2 inh -12.2.
`CCOc1cc(/C=N/Nc2nc3ccccc3[nH]2)cc(Br)c1OCC(=O)N(C)C` gave Wee1 degr inh 0.2, TNF necrop inh 42.7, L929 necroptosis 78.5*, RBBP9 inhibitor -6.8, Calpain2 inh -40.0 and zVAD necrop conf 57.6*.
O=C(Nc1cccc(Br)c1)c1ccc(OC2CSC2)cc1 was read as Wee1 degr inh 14.3*, TNF necrop inh 1.0, L929 necroptosis 65.4, RBBP9 inhibitor -11.7, Calpain2 inh -3.2 and Wee1 degr conf 0.9.
OC1CCCN(CC(O)COC(c2ccccc2)c2ccccc2)C1 (stereo not drawn) was read as Wee1 degr inh 4.4, TNF necrop inh 0.9, Pf gamet viab -5.2, L929 necroptosis -0.6, RBBP9 inhibitor -2.1 and Calpain2 inh -19.3.
CC(C)C(OC(=O)c1cccs1)C(=O)NCc1cccs1 (stereo not drawn) was read as Wee1 degr inh 1.2, TNF necrop inh -0.8, L929 necroptosis -0.9, RBBP9 inhibitor 3.1 and Calpain2 inh -19.0.
`Cc1c(C)c2ccc(OS(C)(=O)=O)c(C)c2oc1=O` gave Wee1 degr inh 3.9, TNF necrop inh -1.2, RBBP9 inhibitor 0.9 and Calpain2 inh -136.4.
COc1ccc(NC(=O)c2cc(-c3ccco3)nc3ccccc23)cc1S(=O)(=O)N1CCOCC1 was read as Wee1 degr inh -3.0, TNF necrop inh -13.3, Pf gamet viab -5.4, L929 necroptosis 0.9, RBBP9 inhibitor -3.9 and Calpain2 inh -63.6.
`CCC1CCCCN1Cc1cc(OC)c(O)c([N+](=O)[O-])c1` (stereo not drawn) gave Wee1 degr inh -0.9, TNF necrop inh -0.7, L929 necroptosis 1.1, RBBP9 inhibitor -4.0 and Calpain2 inh 5.3.
Cc1cccc2[nH]c(-c3ccc(NC(=O)c4ccco4)cc3)nc12 was read as Wee1 degr inh 1.6, TNF necrop inh 0.4, Pf gamet viab -12.2, L929 necroptosis 83.6*, RBBP9 inhibitor -11.2, Calpain2 inh -20.5 and zVAD necrop conf 1.6.
`CC1=CC(=Nc2c(C)n(C)n(-c3ccccc3)c2=O)C=CC1=O` gave Wee1 degr inh -3.7, TNF necrop inh -16.0, L929 necroptosis 76.7*, RBBP9 inhibitor 3.0, Calpain2 inh -29.8 and zVAD necrop conf 50.0*.
`O=c1[nH]c2ccccc2nc1/C=C/c1ccc(O)cc1` gave Wee1 degr inh 11.3*, TNF necrop inh -6.2, Pf gamet viab -9.4, L929 necroptosis 81.4*, RBBP9 inhibitor -8.2, Calpain2 inh -22.1, Wee1 degr conf 6.2 and zVAD necrop conf 82.2*.
CCOc1ccc(NC(=S)Nc2ccc(C)c([N+](=O)[O-])c2)cc1 was read as Wee1 degr inh 13.7*, TNF necrop inh -3.5, Pf gamet viab 20.0, L929 necroptosis 2.1, RBBP9 inhibitor -4.6, Calpain2 inh 8.1 and Wee1 degr conf -1.7.
For Cc1ccc(SCc2[nH]nc3c2C2(CCSCC2)C(C#N)=C(N)O3)cc1 the results were Wee1 degr inh -2.2, TNF necrop inh -6.9, L929 necroptosis -0.4, RBBP9 inhibitor -6.0 and Calpain2 inh -17.1.
Screening COc1ccc2c(C)cc(SCC(=O)Nc3ccc(Cl)cn3)nc2c1 returned Wee1 degr inh 2.0, TNF necrop inh 1.7, L929 necroptosis 12.0, RBBP9 inhibitor -6.4 and Calpain2 inh -45.5.
For CCCN1C(=O)c2ccc(C(=O)Nc3nccs3)cc2C1=O the results were Wee1 degr inh -2.3, TNF necrop inh -0.9, Pf gamet viab -3.9, L929 necroptosis 0.0, RBBP9 inhibitor -3.4 and Calpain2 inh 10.2.
O=C(c1ccc(Cl)cc1)N(Cc1ccccc1F)N1C(=O)CCCC1=O was read as Wee1 degr inh -1.3, TNF necrop inh -0.1, Pf gamet viab -2.6, L929 necroptosis 0.6, RBBP9 inhibitor -10.0 and Calpain2 inh 9.5.

Compound activity as filed in PubChem BioAssay.
